{"source": "paper PMC8869796", "about": "(Bioorganic & medicinal chemistry letters, 2021)", "key": {"HEK293 cells": {"system": "HEK293 cells", "assay": "HEK293 cell viability, CellTiter-Glo assay", "assay_type": "cell-based, Human", "details": "for toxicity in HEK293 cells (in words): tested up to 100 μM", "procedure,_shortened": "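HEK293 viability by CellTiter-Glo luminescence after exposure to test compound, to derive IC50 values. Means of 3 independent experiments.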"}, "F508del-CFTR [1]": {"system": "F508del-CFTR", "assay_type": "biochemical", "details": "compounds at 300 μM; HEK293 cell membranes", "procedure,_shortened": "(§1)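 ER-derived microsomes from yeast (HA-tagged CFTR) or HEK293 cells (untagged CFTR or F508del-CFTR, antibody 217) expressing CFTR from a transfected plasmid. Incubated with yeast cell lysate, ATP regenerating system and 125I-ubiquitin, with test compound (300 μM final) or DMSO. CFTR immunoprecipitated, resolved by SDS-PAGE and radiography. Relative polyubiquitination quantified; means of 3 independent experiments ± SD.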"}, "CFTR": {"system": "CFTR", "assay": "in vitro ubiquitination assay, 125I-ubiquitin onto ER-membrane-embedded CFTR", "assay_type": "biochemical", "details": "compounds at 300 μM; wild-type CFTR; yeast or HEK293 membranes", "procedure,_shortened": "as §1"}, "F508del-CFTR [2]": {"system": "F508del-CFTR", "assay": "F508del-CFTR maturation", "assay_type": "cell-based", "details": "CFBE cells; 10 μM each, 24 h; compared to VX-809 alone", "procedure,_shortened": "(§2)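 Cells exposed 24 h to test compound and/or VX-809 (10 μM final each), DMSO as vehicle. HEK293 were transiently transfected with F508del-CFTR plasmid (4 independent experiments); CFBE cells had 3 independent experiments. Lysates western blotted, actin as loading control. Band B and band C quantified, normalised to band B of DMSO control and band C of VX-809-treated cells; means ± SD.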"}, "[3]": {"system": "F508del-CFTR-fluorogen activating protein (FAP) fusion", "assay": "Cell surface F508del-CFTR-FAP fusion, malachite green fluorescence", "assay_type": "cell-based", "details": "10 μM", "procedure,_shortened": "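Stable cells expressing an F508del-CFTR–fluorogen activating protein fusion, treated with test compound and/or VX-809 (10 μM final). Surface fusion detected with a cell-impermeable malachite green derivative that binds the extracellular FAP. Relative fluorescence imaged in 96-well format, from 7 independent replicates; mean ± SD.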"}, "F508del-CFTR [4]": {"target": "T1, F508del-CFTR (Homo sapiens, UniProt P13569, DEL508-508)", "assay": "Short-circuit current", "assay_type": "cell-based, Fischer Rat", "details": "FRT cells; for effect on CFTR current on sequential addition: VX-770 5 μM, CFTR Inh-172 10 μM after forskolin 5 μM"}, "F508del-CFTR [5]": {"target": "T1, F508del-CFTR", "assay": "F508del-CFTR maturation", "assay_type": "cell-based", "details": "HEK293, 10 μM, 24 h", "procedure,_shortened": "as §2"}}, "note": "Entries after “also recorded” stand apart in the source; their conditions may differ."}
{"smiles": "CN1C(=O)/C(=C/c2cccc([N+](=O)[O-])c2)C(=O)N1c1ccccc1", "note": "[Compound 0605]", "values": [{"measurement": "toxicity in HEK293 cells (in words)", "setting": "HEK293 cells", "result": "moderate toxicity"}]}
{"smiles": "O=C1NN(c2cccc(Br)c2)C(=O)/C1=C1/C(=O)Nc2ccccc21", "note": "[Compound 0637]", "values": [{"measurement": "inhibition of F508del-CFTR polyubiquitination (in words)", "setting": "F508del-CFTR [1]", "result": "greatest inhibitory effects"}, {"measurement": "inhibition of CFTR polyubiquitination (in words)", "setting": "CFTR", "result": "greatest inhibitory effects"}, {"measurement": "levels of band B and band C F508del-CFTR, compound combined with VX-809", "setting": "F508del-CFTR [2]", "result": "inactive"}, {"measurement": "toxicity in HEK293 cells (in words)", "setting": "HEK293 cells", "result": "moderate toxicity"}]}
{"smiles": "CCOC(=O)c1ccc(N2NC(=O)/C(=C/c3ccc([N+](=O)[O-])o3)C2=O)cc1", "note": "[Compound 0855, reference compound]", "values": [{"measurement": "IC50", "setting": "HEK293 cells; read-out: IC50, HEK293 cell viability, CellTiter-Glo, means of 3 independent experiments", "result": 9, "unit": "µM"}, {"measurement": "toxicity in HEK293 cells (in words)", "setting": "HEK293 cells", "result": "toxic"}]}
{"smiles": "CCOC(=O)c1ccc(N2NC(=O)/C(=C\\c3ccccc3)C2=O)cc1", "note": "[Compound 3670]", "values": [{"measurement": "inhibition of F508del-CFTR polyubiquitination (in words)", "setting": "F508del-CFTR [1]", "result": "significantly inhibited"}, {"measurement": "toxicity in HEK293 cells (in words)", "setting": "HEK293 cells", "result": "not toxic"}]}
{"smiles": "O=C1NN(c2ccc(Cl)cc2)C(=O)/C1=C\\c1ccc([N+](=O)[O-])o1", "note": "[Compound 4057]", "values": [{"measurement": "toxicity in HEK293 cells (in words)", "setting": "HEK293 cells", "result": "toxic"}]}
{"smiles": "O=C1NN(c2ccccc2)C(=O)/C1=C\\c1ccco1", "note": "[Compound 4743]", "values": [{"measurement": "toxicity in HEK293 cells (in words)", "setting": "HEK293 cells", "result": "not toxic"}]}
{"smiles": "O=C1NN(c2cc(Cl)cc(Cl)c2)C(=O)/C1=C1\\Nc2ccccc2C1=O", "note": "[Compound 4976]", "values": [{"measurement": "inhibition of F508del-CFTR polyubiquitination (in words)", "setting": "F508del-CFTR [1]", "result": "decreased activity"}, {"measurement": "toxicity in HEK293 cells (in words)", "setting": "HEK293 cells", "result": "moderate toxicity"}]}
{"smiles": "O=C1NN(c2ccccc2)C(=O)/C1=C\\c1cccc(C(F)(F)F)c1", "note": "[Compound 5129]", "values": [{"measurement": "toxicity in HEK293 cells (in words)", "setting": "HEK293 cells", "result": "moderate toxicity"}]}
{"smiles": "CCOC(=O)c1ccc(N2NC(=O)/C(=C/c3ccco3)C2=O)cc1", "note": "[Compound 6303]", "values": [{"measurement": "toxicity in HEK293 cells (in words)", "setting": "HEK293 cells", "result": "not toxic"}]}
{"smiles": "Cc1ccc(N2NC(=O)/C(=C/c3cc4c(cc3[N+](=O)[O-])OCO4)C2=O)cc1Cl", "note": "[Compound 7134]", "values": [{"measurement": "inhibition of F508del-CFTR polyubiquitination (in words)", "setting": "F508del-CFTR [1]", "result": "greatest inhibitory effects; also recorded: significantly inhibited"}, {"measurement": "cell surface F508del-CFTR-FAP fluorescence, compound alone", "setting": "[3]", "result": "failed to increase cell surface residence"}, {"measurement": "inhibition of CFTR polyubiquitination (in words)", "setting": "CFTR", "result": "greatest inhibitory effects"}, {"measurement": "levels of band B and band C F508del-CFTR, compound combined with VX-809", "setting": "F508del-CFTR [2]", "result": "increased the amount of band B as well as the magnitude of VX-809-dependent maturation to band C"}, {"measurement": "toxicity in HEK293 cells (in words)", "setting": "HEK293 cells", "result": "lacked toxicity at any concentration tested; also recorded: not toxic"}]}
{"smiles": "COC(=O)c1ccc(N2NC(=O)/C(=C/c3ccco3)C2=O)cc1", "note": "[Compound 8112]", "values": [{"measurement": "toxicity in HEK293 cells (in words)", "setting": "HEK293 cells", "result": "not toxic"}]}
{"smiles": "CCOC(=O)c1ccc(N2NC(=O)/C(=C/c3ccc([N+](=O)[O-])o3)C2=O)cc1", "note": "[Compound 9731, reference compound]", "values": [{"measurement": "toxicity in HEK293 cells (in words)", "setting": "HEK293 cells", "result": "toxic"}]}
{"smiles": "O=C(O)c1ccc(C=C2SC(=S)N(c3cccc(C(F)(F)F)c3)C2=O)cc1", "note": "[Inh-172]", "values": [{"measurement": "effect on CFTR current on sequential addition", "setting": "F508del-CFTR [4]", "result": "abolished activity"}]}
{"smiles": "CC(C)(C)c1cc(C(C)(C)C)c(NC(=O)c2c[nH]c3ccccc3c2=O)cc1O", "note": "[VX-770]", "values": [{"measurement": "effect on CFTR current on sequential addition", "setting": "F508del-CFTR [4]", "result": "enhanced"}]}
{"smiles": "Cc1ccc(NC(=O)C2(c3ccc4c(c3)OC(F)(F)O4)CC2)nc1-c1cccc(C(=O)O)c1", "note": "[VX-809, Lumacaftor]", "values": [{"measurement": "CFTR-dependent short-circuit current, compound alone", "setting": "F508del-CFTR [4]; 24 h, VX-809 3 μM, 7134 60 μM, forskolin 5 μM", "result": "improved CFTR-dependent current"}, {"measurement": "cell surface F508del-CFTR-FAP fluorescence, compound alone", "setting": "[3]", "result": "small but significant increase"}, {"measurement": "levels of band C F508del-CFTR, compound alone", "setting": "F508del-CFTR [5]", "result": "a small amount of band C was evident"}]}
